Laboratory results published in ChEMBL document CHEMBL1641604, “Application of p21 and klf2 reporter gene assays to identify selective histone deacetylase inhibitors for cancer therapy” (Bioorg Med Chem Lett, 2011).

Legend:
HeLa [1] = test: Induction of p21 promoter gene in human HeLa cells assessed as percent induction activity at 3 uM relative to SNDX-275; type: functional
A204 [2] = test: Induction of klf2 promoter gene in human A204 cells assessed as percent induction activity at 3 uM relative to SNDX-275; type: functional
HeLa [3] = test: Selectivity ratio for induction of p21 promoter gene in human HeLa cells to induction of klf2 promoter gene in human A204 cells at 3 uM; type: functional
HeLa [4] = test: Induction of p21 promoter gene in human HeLa cells assessed as percent induction activity at 10 uM relative to SNDX-275; type: functional
A204 [5] = test: Induction of klf2 promoter gene in human A204 cells assessed as percent induction activity at 10 uM relative to SNDX-275; type: functional
HeLa [6] = test: Selectivity ratio for induction of p21 promoter gene in human HeLa cells to induction of klf2 promoter gene in human A204 cells at 10 uM; type: functional
HeLa [7] = test: Antiproliferative activity against human HeLa cells assessed as growth at 3 uM after 24 hrs; type: functional; conditions: read-out: Activity
How it was run: (§1)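 HeLa and A204 cells exposed to test agents at 3 or 10 µM for 24 h. Growth is expressed as percent of vehicle-treated control cells.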

HeLa [8] = test: Antiproliferative activity against human HeLa cells assessed as growth at 10 uM after 24 hrs; type: functional; conditions: read-out: Activity; how it was run: as §1
A204 [9] = test: Antiproliferative activity against human A204 cells assessed as growth at 3 uM after 24 hrs; type: functional; conditions: A204, 24 h, read-out: Activity; how it was run: as §1
A204 [10] = test: Antiproliferative activity against human A204 cells assessed as growth at 10 uM after 24 hrs; type: functional; conditions: A204, 24 h, read-out: Activity; how it was run: as §1
Histone deacetylase 1 = Histone deacetylase 1 (Homo sapiens, UniProt Q13547); test: Inhibition of HDAC1
Histone deacetylase 2 = Histone deacetylase 2 (Homo sapiens, UniProt Q92769); test: Inhibition of HDAC2
Histone deacetylase 3 = Histone deacetylase 3 (Homo sapiens, UniProt O15379)
HeLa [11] = test: Antiproliferative activity against human HeLa cells after 72 hrs by tetrazolium dye assay; type: functional
How it was run: (§2)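 Tetrazolium dye proliferation assay over 72 h, with half-log serial dilutions from 30 µM down to 100 nM. GI50 was derived from the dose-response.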

U2OS = test: Antiproliferative activity against human U2OS cells after 72 hrs by tetrazolium dye assay; type: functional; how it was run: as §2
HepG2 = test: Antiproliferative activity against human HepG2 cells after 72 hrs by tetrazolium dye assay; type: functional; conditions: HepG2, 72 h; how it was run: as §2
MCF7 = test: Antiproliferative activity against human MCF7 cells after 72 hrs by tetrazolium dye assay; type: functional; conditions: MCF7, 72 h; how it was run: as §2
HL-60 = test: Antiproliferative activity against human HL60 cells after 72 hrs by tetrazolium dye assay; type: functional; conditions: HL-60, 72 h; how it was run: as §2
HCT-116 [12] = test: Antiproliferative activity against human HCT116 cells after 72 hrs by tetrazolium dye assay; type: functional; conditions: HCT-116, 72 h; how it was run: as §2
HCT-116 [13] = test: Induction of acetylated H4 level in human HCT116 cells after 24 hrs; type: functional, cell-based
How it was run: (§3)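 HCT-116 cells treated for 24 h across a range of concentrations. Acetylated histone H4 and endogenous p21, or cell-cycle distribution, were assessed.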

HCT-116 [14] = test: Induction of endogenous p21 level in human HCT116 cells after 24 hrs; type: functional, cell-based; how it was run: as §3
HCT-116 [15] = test: Cell cycle arrest in human HCT116 cells after 24 hrs; type: functional, cell-based; how it was run: as §3
HCT-116 [16] = test: Induction of apoptosis in human HCT116 cells after 48 hrs by annexin V/FACS analysis; type: functional, cell-based
How it was run: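 HCT-116 cells exposed for 48 h to several concentrations or vehicle. Apoptosis was scored as percent annexin V-positive cells by FACS.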

Histone deacetylase 1, sequence (Q13547 whole entry): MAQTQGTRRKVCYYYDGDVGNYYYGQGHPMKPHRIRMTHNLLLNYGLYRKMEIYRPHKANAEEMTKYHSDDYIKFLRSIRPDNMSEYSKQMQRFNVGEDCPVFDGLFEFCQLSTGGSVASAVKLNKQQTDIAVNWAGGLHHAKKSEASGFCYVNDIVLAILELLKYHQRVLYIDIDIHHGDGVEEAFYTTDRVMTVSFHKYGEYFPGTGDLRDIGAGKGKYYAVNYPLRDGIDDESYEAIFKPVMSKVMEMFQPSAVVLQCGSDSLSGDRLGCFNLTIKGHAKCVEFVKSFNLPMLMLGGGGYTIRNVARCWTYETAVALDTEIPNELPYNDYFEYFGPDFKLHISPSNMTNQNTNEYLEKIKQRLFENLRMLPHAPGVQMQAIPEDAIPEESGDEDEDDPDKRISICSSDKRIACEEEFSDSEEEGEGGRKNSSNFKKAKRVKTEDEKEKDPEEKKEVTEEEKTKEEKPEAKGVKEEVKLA
Histone deacetylase 3, sequence (O15379 whole entry): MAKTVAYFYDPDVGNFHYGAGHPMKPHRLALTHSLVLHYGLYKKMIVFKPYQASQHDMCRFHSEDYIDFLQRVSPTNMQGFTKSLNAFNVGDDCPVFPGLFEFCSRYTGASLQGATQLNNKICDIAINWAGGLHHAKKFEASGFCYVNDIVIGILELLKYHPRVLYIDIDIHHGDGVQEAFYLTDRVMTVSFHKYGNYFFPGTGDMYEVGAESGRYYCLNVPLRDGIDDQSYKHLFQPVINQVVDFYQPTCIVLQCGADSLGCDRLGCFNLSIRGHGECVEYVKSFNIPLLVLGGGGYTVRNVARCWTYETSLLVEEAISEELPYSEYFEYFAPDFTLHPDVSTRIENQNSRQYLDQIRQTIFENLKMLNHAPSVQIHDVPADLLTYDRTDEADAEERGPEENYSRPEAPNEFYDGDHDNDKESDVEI
Histone deacetylase 2, sequence (Q92769 whole entry): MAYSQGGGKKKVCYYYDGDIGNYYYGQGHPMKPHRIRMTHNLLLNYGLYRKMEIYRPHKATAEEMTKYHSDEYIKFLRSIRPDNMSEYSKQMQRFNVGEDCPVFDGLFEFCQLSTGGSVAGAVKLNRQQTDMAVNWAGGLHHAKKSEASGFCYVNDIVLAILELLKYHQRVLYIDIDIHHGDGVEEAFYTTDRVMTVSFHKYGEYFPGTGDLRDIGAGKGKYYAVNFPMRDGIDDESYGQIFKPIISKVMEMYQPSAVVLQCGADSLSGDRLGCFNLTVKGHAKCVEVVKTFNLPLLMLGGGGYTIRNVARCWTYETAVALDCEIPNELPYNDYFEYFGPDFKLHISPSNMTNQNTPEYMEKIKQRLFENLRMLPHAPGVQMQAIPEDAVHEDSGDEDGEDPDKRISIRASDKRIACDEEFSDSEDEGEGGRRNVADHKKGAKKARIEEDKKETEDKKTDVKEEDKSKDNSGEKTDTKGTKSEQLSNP

| SMILES | Activity (HeLa [1]) [%] | Activity (A204 [2]) [%] | Activity (HeLa [3]) | Activity (HeLa [4]) [%] | Activity (A204 [5]) [%] | Activity (HeLa [6]) | also measured |
| --- | --- | --- | --- | --- | --- | --- | --- |
| Nc1ccccc1NC(=O)/C=C/c1ccc(C(C(=O)Nc2ccc(C3CC3)cc2)N2CCCC2)cc1 (centres undefined) | 100 | 58 | 1.7 | 148 | 98 | 1.5 | – |
| CN(C)CCNC(C(=O)Nc1ccc(C(F)(F)F)cc1)c1ccc(/C=C/C(=O)Nc2ccccc2N)cc1 (centres undefined) | 138 | 69 | 2 | 134 | 93 | 1.4 | – |
| CN(CCN1CCOCC1)C(C(=O)Nc1ccc(C(F)(F)F)cc1)c1ccc(/C=C/C(=O)Nc2ccccc2N)cc1 (centres undefined) | 72 | 70 | 1 | 121 | 82 | 1.5 | – |
| Nc1ccccc1NC(=O)/C=C/c1ccc(C(NCCN2CCCCC2)C(=O)Nc2ccc(OC(F)(F)F)cc2)cc1 (centres undefined) | 112 | 39 | 2.9 | 136 | 40 | 3.4 | growth at 3 µM (HeLa [7]): 105%; growth at 10 µM (HeLa [8]): 61%; growth at 3 µM (A204 [9]): 95%; growth at 10 µM (A204 [10]): 88% |
| CC(CNC(C(=O)Nc1ccc(-c2ccc(C3CC3)cc2)cc1)c1ccc(/C=C/C(=O)Nc2ccccc2N)cc1)N1CCOCC1 (centres undefined) | 161 | 75 | 2.2 | 196 | 98 | 2 | – |
| Nc1ccccc1NC(=O)/C=C/c1ccc(C(NCCCN2CCOCC2)C(=O)Nc2ccc(C3CC3)cc2)cc1 (centres undefined) | 117 | 70 | 1.7 | 178 | 95 | 1.9 | – |
| N#Cc1ccc(-c2ccc(NC(=O)C(NCCN3CCCCC3)c3ccc(/C=C/C(=O)Nc4ccccc4N)cc3)cc2)cc1 (centres undefined) | 128 | 72 | 1.8 | 157 | 92 | 1.7 | – |
| Nc1ccccc1NC(=O)/C=C/c1ccc(C(NCCN2C[C@@H]3C[C@H]2CO3)C(=O)Nc2ccc(OC(F)(F)F)cc2)cc1 (some centres undefined) | 98 | 39 | 2.6 | 152 | 63 | 2.4 | growth at 3 µM (HeLa [7]): 103%; growth at 10 µM (HeLa [8]): 82%; growth at 3 µM (A204 [9]): 97%; growth at 10 µM (A204 [10]): 90% |
| Nc1ccccc1NC(=O)/C=C/c1ccc(C(NCCN2CCCCC2)C(=O)Nc2ccc(-c3ccc(C(F)(F)F)c(F)c3)cc2)cc1 (centres undefined) | 77 | 32 | 2.4 | 92 | 54 | 1.7 | – |
| Nc1ccccc1NC(=O)/C=C/c1ccc(C(C(=O)Nc2ccc(C(F)(F)F)cc2)N2CCCC2)cc1 (centres undefined) | 85 | 62 | 1.4 | 89 | 69 | 1.3 | – |
| CN(C)C(C(=O)Nc1ccc(C(F)(F)F)cc1)c1ccc(/C=C/C(=O)Nc2ccccc2N)cc1 (centres undefined) | 24 | 45 | 0.5 | 43 | 33 | 1.3 | – |
| Nc1ccccc1NC(=O)/C=C/c1ccc(C(NCCN2CCOCC2)C(=O)Nc2ccc(C(F)(F)F)cc2)cc1 (centres undefined) | 86 | 64 | 1.4 | 116 | 38 | 3.1 | IC50 (Histone deacetylase 1): 60 nM; IC50 (Histone deacetylase 2): 290 nM; IC50 (Histone deacetylase 3): 460 nM; GI50 (HeLa [11]): 2200 nM; GI50 (U2OS): 1000 nM; GI50 (HepG2): 1700 nM; GI50 (MCF7): 1900 nM; GI50 (HL-60): 400 nM; GI50 (HCT-116 [12]): 1000 nM; Activity (HCT-116 [13]): Dose-dependent effect; Activity (HCT-116 [14]): Dose-dependent effect; Activity (HCT-116 [15]): Dose-dependent effect; Activity (HCT-116 [16]): Dose-dependent effect |
| Nc1ccccc1NC(=O)/C=C/c1ccc(C(NCc2ccco2)C(=O)Nc2ccc(C(F)(F)F)cc2)cc1 (centres undefined) | 19 | 30 | 0.6 | 36 | 21 | 1.7 | – |
